Key:
Type in all cases: in vivo, mouse
[1] = test system: athymic nude mice bearing U87MG glioma xenografts; settings: 60 min p.i.
[2] = test system: athymic nude mice bearing U87MG human glioma xenografts; experiment: SPECT/CT imaging with SPECT quantification of tumor uptake; settings: U87MG glioma xenograft; ~37 MBq via tail vein; imaging at 60 min p.i.
Summary of the method: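 Imaging dose: ~37 MBq radiotracer (~0.8 µg conjugate) in 0.1 mL saline i.v.; mice imaged under isoflurane. SPECT: multi-pinhole collimator (0.6 mm), 75 projections per 30-min frame, 2 frames. CT: 45 kV, 500 µA, 2° intervals. Tumour ROIs drawn on CT; counts converted to activity via a standard curve from sources of known activity scanned the same way; expressed as %ID/cm3.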

[3] = test system: athymic nude mice bearing U87MG human glioma xenografts; experiment: Biodistribution in athymic nude mice bearing U87MG glioma xenografts; settings: average ± SD; for Brain uptake / Eyes uptake / Heart uptake / Intestine uptake / Kidney uptake / Liver uptake / Lungs uptake / Muscle uptake / Spleen uptake / Blood uptake / Tumor uptake: tail vein ~0.1 MBq; for Blood uptake: γ-counting; for Tumor uptake: U87MG glioma xenograft
Summary of the method: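 Tumour model: female athymic nu/nu mice, 4–5 weeks old, inoculated s.c. in the shoulder flank with 5 × 10^6 U87MG cells and used 4 weeks later (tumours 0.1–0.5 g; mice 20–25 g). Dosing: ~0.1 MBq radiotracer (~2 ng conjugate) in filtered saline. Groups of 5–8 killed at 5, 30, 60 and 120 min by pentobarbital overdose. Blood and organs washed, blotted, weighed and γ-counted as %ID/g.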

[4] = test system: athymic nude mice without tumors; experiment: Metabolism study; settings: ~10 MBq via tail vein, n = 3, radio-HPLC
Summary of the method: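 Tumour-free athymic nude mice (n = 3), ~10 MBq radiotracer i.v. Urine (manual void): mixed 1:1 with 50% acetonitrile, spun at 8,000 rpm, supernatant 0.20 µm-filtered. Feces: homogenised, suspended in 20% acetonitrile, vortexed ~5 min, spun, filtered. Filtrates analysed by C18 HPLC at 2.5 mL/min on a 0.05% TFA water/acetonitrile gradient (10% to 30% B over 20 min).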

[5] = co-injection of excess RGD2 (350 µg/mouse or 14 mg/kg), n = 6

[^99mTc(HYNIC-Galacto-RGD2)(tricine)(TPPTS)] (bicyclic or more) [^99mTc-Galacto-RGD2]
Intestine uptake in the presence of RGD2 [1, 5]: 1.82 ± 0.86 %ID/g
Lungs uptake in the presence of RGD2 [1, 5]: 1.52 ± 0.27 %ID/g
Spleen uptake in the presence of RGD2 [1, 5]: 0.65 ± 0.07 %ID/g
Tumor uptake with RGD2 ([1]; co-injection of excess RGD2 (350 µg/mouse or 14 mg/kg), n = 6, average ± SD): 1.48 ± 0.42 %ID/g
Reduction of liver uptake by co-injected excess RGD2 ([1]; of its origin value): 50%
Reduction of lung uptake by co-injected excess RGD2 ([1]; of its origin value): 50%
Tumor uptake on the basis of SPECT quantification [2]: ~ 8.5 %ID/cm^3
Tumor/Blood ratio ([3]; 5 min p.i., n = 5): 9.43 ± 1.19
Tumor/Kidney ratio ([3]; 5 min p.i., n = 5): 0.52 ± 0.14
Tumor/Liver ratio ([3]; 5 min p.i., n = 5): 2.66 ± 0.51
Tumor/Lung ratio ([3]; 5 min p.i., n = 5): 1.90 ± 0.21
Tumor/Muscle ratio ([3]; 5 min p.i., n = 5): 3.98 ± 0.75
Brain uptake ([3]; 5 min p.i., n = 5): 0.41 ± 0.10 %ID/g
Eyes uptake ([3]; 5 min p.i., n = 5): 1.54 ± 0.49 %ID/g
Heart uptake ([3]; 5 min p.i., n = 5): 2.36 ± 0.29 %ID/g
Intestine uptake ([3]; 5 min p.i., n = 5): 3.78 ± 0.52 %ID/g
Kidney uptake ([3]; 5 min p.i., n = 5): 18.75 ± 2.79 %ID/g
Liver uptake ([3]; 5 min p.i., n = 5): 4.00 ±1.10 %ID/g
Lungs uptake ([3]; 5 min p.i., n = 5): 5.41 ± 0.58 %ID/g
Muscle uptake ([3]; 5 min p.i., n = 5): 2.73 ± 0.89 %ID/g
Spleen uptake ([3]; 5 min p.i., n = 5): 2.97 ± 0.43 %ID/g
Blood uptake ([3]; 5 min p.i., n = 5): 1.10 ± 0.16 %ID/g
Tumor/Blood ratio ([3]; 30 min p.i., n = 5): 9.65 ± 2.03
Tumor/Kidney ratio ([3]; 30 min p.i., n = 5): 0.61 ±0.12
Tumor/Liver ratio ([3]; 30 min p.i., n = 5): 3.25 ± 0.85
Tumor/Lung ratio ([3]; 30 min p.i., n = 5): 2.19 ± 0.75
Tumor/Muscle ratio ([3]; 30 min p.i., n = 5): 7.97 ± 2.53
Brain uptake ([3]; 30 min p.i., n = 5): 0.22 ± 0.06 %ID/g
Eyes uptake ([3]; 30 min p.i., n = 5): 1.20 ± 0.50 %ID/g
Heart uptake ([3]; 30 min p.i., n = 5): 1.65 ± 1.10 %ID/g
Intestine uptake ([3]; 30 min p.i., n = 5): 4.24 ± 1.54 %ID/g
Kidney uptake ([3]; 30 min p.i., n = 5): 13.13 ± 4.75 %ID/g
Liver uptake ([3]; 30 min p.i., n = 5): 2.82 ± 1.25 %ID/g
Lungs uptake ([3]; 30 min p.i., n = 5): 4.24 ± 1.71 %ID/g
Muscle uptake ([3]; 30 min p.i., n = 5): 1.10 ± 0.25 %ID/g
Spleen uptake ([3]; 30 min p.i., n = 5): 2.53 ± 0.85 %ID/g
Blood uptake ([3]; 30 min p.i., n = 5): 0.92 ± 0.33 %ID/g
Tumor/Blood ratio ([3]; 60 min p.i., n = 8): 15.94 ± 8.85
Tumor/Kidney ratio ([3]; 60 min p.i., n = 8): 0.79 ±0.40
Tumor/Liver ratio ([3]; 60 min p.i., n = 8): 3.05 ± 1.69
Tumor/Lung ratio ([3]; 60 min p.i., n = 8): 2.73 ± 1.33
Tumor/Muscle ratio ([3]; 60 min p.i., n = 8): 9.40 ± 5.11
Brain uptake ([3]; 60 min p.i., n = 8): 0.35 ± 0.28 %ID/g
Eyes uptake ([3]; 60 min p.i., n = 8): 0.81 ± 0.39 %ID/g
Heart uptake ([3]; 60 min p.i., n = 8): 1.27 ± 0.61 %ID/g
Intestine uptake ([3]; 60 min p.i., n = 8): 5.45 ± 1.47 %ID/g
Kidney uptake ([3]; 60 min p.i., n = 8): 11.70 ± 4.06 %ID/g
Liver uptake ([3]; 60 min p.i., n = 8): 3.07 ± 2.14 %ID/g
Lungs uptake ([3]; 60 min p.i., n = 8): 2.93 ± 0.94 %ID/g
Muscle uptake ([3]; 60 min p.i., n = 8): 0.88 ± 0.34 %ID/g
Spleen uptake ([3]; 60 min p.i., n = 8): 1.99 ± 0.71 %ID/g
Blood uptake ([3]; 60 min p.i., n = 8): 0.56 ± 0.25 %ID/g
Tumor/Blood ratio ([3]; 120 min p.i., n = 8): 26.48 ± 8.71
Tumor/Kidney ratio ([3]; 120 min p.i., n = 8): 0.89 ±0.48
Tumor/Liver ratio ([3]; 120 min p.i., n = 8): 4.03 ± 2.04
Tumor/Lung ratio ([3]; 120 min p.i., n = 8): 4.38 ± 1.34
Tumor/Muscle ratio ([3]; 120 min p.i., n = 8): 12.91 ± 4.95
Brain uptake ([3]; 120 min p.i., n = 8): 0.14 ± 0.12 %ID/g
Eyes uptake ([3]; 120 min p.i., n = 8): 0.52 ± 0.15 %ID/g
Heart uptake ([3]; 120 min p.i., n = 8): 0.56 ± 0.08 %ID/g
Intestine uptake ([3]; 120 min p.i., n = 8): 3.37 ± 1.32 %ID/g
Kidney uptake ([3]; 120 min p.i., n = 8): 6.04 ± 1.92 %ID/g
Liver uptake ([3]; 120 min p.i., n = 8): 1.54 ±0.43 %ID/g
Lungs uptake ([3]; 120 min p.i., n = 8): 1.31 ± 0.23 %ID/g
Muscle uptake ([3]; 120 min p.i., n = 8): 0.47 ± 0.12 %ID/g
Spleen uptake ([3]; 120 min p.i., n = 8): 1.46 ± 0.26 %ID/g
Blood uptake ([3]; 120 min p.i., n = 8): 0.22 ± 0.03 %ID/g
Tumor uptake ([3]; 5 min p.i., n = 5): 10.30 ± 1.67 %ID/g
Tumor uptake ([3]; 30 min p.i., n = 5): 8.37 ± 2.13 %ID/g
Tumor uptake ([3]; 60 min p.i., n = 8): 6.86 ± 1.33 %ID/g
Tumor uptake ([3]; 120 min p.i., n = 8): 5.61 ± 1.52 %ID/g
Remained intact in the feces ([4]; feces at 2 h p.i.): More than 90%
Metabolites in the urine ([4]; urine at 30 min and 120 min p.i.): no metabolites detected

Source: paper PMC3946497 (Molecular pharmaceutics, 2013)
